Series [1] can be described thus: Chemical stability of the compound by TLC analysis. The series is classed as physicochemical.
The test system of series [2] is P388. The experiment in a line: Antitumor activity against mouse P388 cells allografted in DBA/2 mouse assessed as tumor growth inhibition at 20 mg/kg, ip qd relative to control. The class given is functional. The note with it: route intraperitoneal.
The test system of series [3] is W256. The experiment in a line: Antitumor activity against rat Walker 256 cells allografted in Sprague-Dawley rat assessed as tumor growth inhibition at 2.5 mg/kg, ip qd relative to control. The class given is functional. The note with it: route intraperitoneal.
In series [4] the test system is P388. The experiment in a line: Antitumor activity against mouse P388 cells allografted in DBA/2 mouse assessed as host survival at 20 mg/kg, ip qd. The series is classed as functional. As to conditions: route intraperitoneal. A digest of the protocol: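 P388 leukaemia cells were implanted on day 0 in male DBA/2 mice (20 g). Compound was dosed ip at 20 mg/kg/day. T/C survival values were calculated according to the NIH protocol. 5-Fluorouracil served as the internal standard.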

Series [5] relates to Ehrlich. The experiment in a line: Antitumor activity against mouse EAC allografted in CF1 mouse assessed as tumor volume at 33 mg/kg/day measured on day 7. The series is classed as functional.
In series [6] the test system is W256. The series can be described thus: Antitumor activity against rat Walker 256 cells allografted in Sprague-Dawley rat assessed as host survival days at 2.5 mg/kg, ip qd. The class given is functional. The note with it: route intraperitoneal. A digest of the protocol:
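Walker 256 ascites cells were implanted ip into male Sprague-Dawley rats (75 ± 10 g). Compound in 0.05% Tween-water was given ip at 2.5 mg/kg/day, and the day of death was recorded. T/C was calculated from the mean survival time per group according to the NIH protocol. Melphalan served as the internal standard.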

Series [7] is described as follows: Acute toxicity in CF1 mouse. The class given is organism-based. As to conditions: in vivo.
In series [8] the test system is Ehrlich. The experiment in a line: Antitumor activity against mouse EAC allografted in CF1 mouse assessed as inhibition of tumor growth at 33 mg/kg/day measured on day 7. The class given is functional. As to conditions: 168 h.
A short description of series [9]: Chemical stability of the compound assessed as optical rotation. The series is classed as physicochemical.
For series [10], the system named is Ehrlich. The series can be described thus: Antitumor activity against mouse EAC allografted in CF1 mouse assessed as host survival at 33 mg/kg/day measured on day 7. The series is classed as functional, organism-based.

Active and inactive are the calls of the source. The calls are words filed in the database; no cut-off is given here. Some results are limits rather than exact numbers.

`Cc1ccc(S(=O)(=O)N[C@@H](Cc2ccccc2)C(=O)OCC#N)cc1`: the Stability entry in [1] and in series [9] was “Stable” each time. For the same compound, the T/C in series [2] amounted to 112; in series [3], 113. Moreover, the Survival is 9.1 days in series [4] and 8.5 days in series [6]. For the same compound, in [5], the Activity was 0.4 mL. In series [7], this compound came in with an LD50 of 730 µmol/kg. For the same compound, the inhibition in vivo at 33 mg/kg/day in series [8] amounted to 97%.

Consider `C=COC(=O)[C@H](Cc1ccccc1)NC(=O)OCc1ccccc1`, for which the Stability result in series [1] and in series [9] was “Stable” in each case. The T/C in series [2] came out at 100; in [3] it was 226. Further, in series [10], the Survival result was “Active”. The Survival was determined as 8.1 days in series [4] and 18.1 days in series [6]. The Activity in series [5] stood at 0.1 mL. The compound also came in with an LD50 in series [7] of over 6150 µmol/kg. The inhibition in vivo at 33 mg/kg/day in series [8] came to 99.9%.

For the compound `N#CCOC(=O)[C@H](Cc1ccccc1)NC(=O)OCc1ccccc1`, the Stability entry in series [1] and in [9] was “Stable” in each case. Further, the T/C in [2] was 82; in series [3], 113. Besides, the Survival result in series [10] was “Active”. Besides, the results for the Survival in [4] and in series [6] were 6.6 days and 8.5 days, respectively. Also, in series [5], the Activity was 0.2 mL. This compound also displayed a 50% lethal dose (LD50) in series [7] of 440 µmol/kg. The inhibition in vivo at 33 mg/kg/day in [8] is 99.9%.

Take `O=C(N[C@H](Cc1ccccc1)C(=O)OC(Br)CBr)OCc1ccccc1` (some centres not stated): the T/C in [2] amounted to 92; in [3], 117. Besides, the Survival result in series [10] was “Active”. Also, the values for the Survival in series [4] and in series [6] were 7.5 days and 8.7 days, respectively. In series [5], the Activity worked out at 0 mL. In [7], the LD50 came to 310 µmol/kg. Also, in series [8], the inhibition in vivo at 33 mg/kg/day came to 100%.

The values above are taken from ChEMBL document CHEMBL3272299, “Antineoplastic agents. 1. N-Protected vinyl, 1,2-dihaloethyl, and cyanomethyl esters of phenylalanine” (J Med Chem, 1977).
